Assay [1] is described as follows: thallium flux activation in parental CHO cells, counter-screen for KCNQ1 potentiator project (AID 493006;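 active = duplicate-averaged activation above buffer control mean plus 5 SD of those controls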). The conditions noted are these: parental CHO-K1 cells, FluxOR thallium flux, at 10 µM; hits give high values. In short, it runs like this: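 Test system: parental CHO-K1 cells, FluxOR dye-loaded / Probe or stimulus: potassium plus thallium depolarizing stimulus, 5x stock 12.5 mM K2SO4, Tl2SO4 / Timing: overnight 37 °C plating, 90 min dye, 20 min dark compound / Measured by: kinetic thallium-flux fluorescence / Read-out: max-minus-min fluorescence over baseline, percent of buffer-to-R-L3 span / Benchmarks: buffer and R-L3 controls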
For orientation: The purpose of a counterscreen is to sort out artefacts and off-target activity.

Assay [2] has as its target Potassium voltage-gated channel subfamily KQT member 1 (Homo sapiens) (UniProt P51787). Put plainly: KCNQ1 potassium channel potentiators, confirmation, FluxOR thallium flux, CHO cells, duplicates (AID 493007;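 active = potentiation averaged over duplicate wells exceeding buffer-only control mean by more than 3 SD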;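 as to outcome: cells depolarized by a potassium plus thallium sulfate stimulus after compound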;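 as to potentiation: 0% = buffer-only wells and 100% = R-L3 activator control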). Conditions: KCNQ1 cell line, FluxOR thallium flux fluorescence, at 10 µM; hits give high values, % of reference activator effect, buffer zero. The essentials: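 Assay system: CHO cells carrying KCNQ1 | Controls: Buffer and R-L3 controls | Schedule: FluxOR dye loading 90 min, compound exposure 20 min, room temperature | Read-out: Baseline-normalized fluorescence change, percent of buffer-to-R-L3 range | Replicates: Each compound tested in duplicate | Technique: Kinetic thallium influx fluorescence with FluxOR dye, 10 s baseline, 110 s post-stimulus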

For assay [3], the target named is Potassium voltage-gated channel subfamily KQT member 2 (Rattus norvegicus) (UniProt O88943). Briefly: rat KCNQ2 channel potentiation, selectivity assay for KCNQ1 potentiator project, KCNQ2-CHO-K1 cells (AID 493009).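 Also: assay conditions were tuned for KCNQ1 rather than KCNQ2 modulators.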 Conditions: FluxOR thallium flux fluorescence, at 10 µM; hits give high values, scaled: buffer 0, activator control 100.
Potassium voltage-gated channel subfamily KQT member 2 (Rattus norvegicus), sequence (O88943 whole entry, looked up): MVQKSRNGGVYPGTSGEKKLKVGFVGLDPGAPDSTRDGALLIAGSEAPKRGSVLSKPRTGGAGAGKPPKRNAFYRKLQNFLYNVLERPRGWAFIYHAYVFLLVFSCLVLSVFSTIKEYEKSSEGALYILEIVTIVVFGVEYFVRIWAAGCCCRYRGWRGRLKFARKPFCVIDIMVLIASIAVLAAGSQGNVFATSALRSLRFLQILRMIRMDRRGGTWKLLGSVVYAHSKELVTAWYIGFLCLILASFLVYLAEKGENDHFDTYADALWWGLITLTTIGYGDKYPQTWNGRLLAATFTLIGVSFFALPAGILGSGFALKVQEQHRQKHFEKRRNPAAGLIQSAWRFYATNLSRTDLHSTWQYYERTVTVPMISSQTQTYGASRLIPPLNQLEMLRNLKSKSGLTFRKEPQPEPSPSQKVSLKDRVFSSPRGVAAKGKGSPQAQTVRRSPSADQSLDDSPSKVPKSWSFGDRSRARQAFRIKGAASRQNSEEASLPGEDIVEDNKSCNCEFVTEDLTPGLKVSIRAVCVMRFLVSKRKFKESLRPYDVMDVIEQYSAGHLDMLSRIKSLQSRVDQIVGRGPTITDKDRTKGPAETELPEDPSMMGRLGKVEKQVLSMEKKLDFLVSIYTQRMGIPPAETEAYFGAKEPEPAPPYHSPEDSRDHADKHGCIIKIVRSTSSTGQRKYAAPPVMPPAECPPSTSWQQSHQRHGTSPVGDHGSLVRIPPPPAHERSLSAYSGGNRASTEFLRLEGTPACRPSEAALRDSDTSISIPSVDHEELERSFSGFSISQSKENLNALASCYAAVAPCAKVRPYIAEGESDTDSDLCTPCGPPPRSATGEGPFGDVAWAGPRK
Assay [4] concerns the target Potassium voltage-gated channel subfamily KQT member 1 (Homo sapiens) (UniProt P51787). Briefly: KCNQ1 channel current potentiators, confirmation, orthogonal assay for KCNQ1 potentiator project, IonWorks patch clamp, KCNQ1-CHO cells (AID 493184;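 active = current rise at least 3 SD above the untreated control mean in each of two repeat wells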). The conditions noted are these: automated patch clamp current, at 10 µM; hits give high values. In short, it runs like this: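 Material: KCNQ1-expressing CHO cells; doses: 10 µM final, single point; probe or stimulus: voltage step from -90 mV holding to +40 mV, 2,000 ms; signal: automated voltage clamp, amphotericin B perforated patch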

In assay [5] the target is Potassium voltage-gated channel subfamily E member 1 (Homo sapiens) + Potassium voltage-gated channel subfamily KQT member 1 (Homo sapiens) (UniProt P15382+P51787). Briefly: KCNQ1/KCNE1 complex potentiators, confirmation, selectivity assay for KCNQ1 potentiator project, thallium flux, CHO-K1 KCNQ1/E1 cells (AID 493186;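 active = mean duplicate activation above the buffer control mean plus 5 SD of those controls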). The conditions noted are these: FluxOR thallium flux, at 10 µM; hits give high values. The essentials:
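Test system: CHO-K1 cells with KCNQ1/E1. Times: 90-min dye loading then 20-min compound exposure, both at room temperature. Measured by: kinetic FluxOR thallium-flux fluorescence, 10 s baseline plus 110 s after stimulus. Repeats: duplicate wells per compound.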

Activity calls are given as the source filed them.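 The calls were made as follows, unless noted: active = mean duplicate potentiation above the buffer control mean plus 5 SD of buffer wells; inactive = the rest.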

Potassium voltage-gated channel subfamily E member 1 (Homo sapiens) + Potassium voltage-gated channel subfamily KQT member 1 (Homo sapiens), sequence (P51787 whole entry, looked up): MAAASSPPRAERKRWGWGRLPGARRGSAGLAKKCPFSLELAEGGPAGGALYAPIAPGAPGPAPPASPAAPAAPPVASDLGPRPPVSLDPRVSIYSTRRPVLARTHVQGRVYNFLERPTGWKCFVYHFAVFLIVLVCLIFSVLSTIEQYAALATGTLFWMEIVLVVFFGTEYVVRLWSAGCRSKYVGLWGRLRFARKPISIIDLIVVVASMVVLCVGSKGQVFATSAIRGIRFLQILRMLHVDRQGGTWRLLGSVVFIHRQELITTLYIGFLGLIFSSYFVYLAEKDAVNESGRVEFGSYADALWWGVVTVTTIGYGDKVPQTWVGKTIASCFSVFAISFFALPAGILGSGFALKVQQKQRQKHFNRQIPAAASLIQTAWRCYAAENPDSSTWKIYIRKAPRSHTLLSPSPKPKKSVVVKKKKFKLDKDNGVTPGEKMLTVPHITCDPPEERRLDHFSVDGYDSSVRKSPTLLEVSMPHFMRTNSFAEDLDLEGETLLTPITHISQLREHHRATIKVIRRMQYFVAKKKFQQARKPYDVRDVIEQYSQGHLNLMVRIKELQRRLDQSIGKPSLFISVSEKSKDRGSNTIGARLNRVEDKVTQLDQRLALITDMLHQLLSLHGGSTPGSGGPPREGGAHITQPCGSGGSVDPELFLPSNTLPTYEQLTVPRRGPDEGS
Potassium voltage-gated channel subfamily KQT member 1 (Homo sapiens), sequence (P51787 whole entry, looked up): as above

For the molecule `CCNc1nc(NCC)nc(C(=O)OCCO)n1`, the outcome in assay [1], in assay [2], in assay [3], in assay [4] and in assay [5] was inactive.

In the case of `COc1ccc(OC)c(NC(=S)NC(=O)c2ccc(Br)o2)c1`, the outcome in assay [1], in assay [2], in assay [3], in assay [4] and in assay [5] was inactive.

In the case of `O=C(NC1CCCC1)C(c1cccnc1)N(C(=O)c1csnn1)c1ccccc1` (stereo not given), the outcome in assay [1], in assay [3], in assay [4] and in assay [5] was inactive. For the same molecule, the potentiation in assay [2] was 27% (active).

In the case of `O=C(Nc1ccccc1Br)c1ccccc1-c1ccccc1`, the result in assay [1], in assay [3], in assay [4] and in assay [5] was inactive. In assay [2], the potentiation is 29.5% (active).

`CC1CCCCN1CCCNC(=O)Cn1ncc2c([nH]c3ccccc32)c1=O` (stereo not given): the result in assay [1], in assay [2], in assay [3], in assay [4] and in assay [5] was inactive.

Turning to `Cc1ccc(O)c(NC(=S)NC(=O)COc2ccc(Br)cc2)c1`, the result in assay [1], in assay [2], in assay [3], in assay [4] and in assay [5] was inactive.

On to `S=c1[nH]nc(C2CCCCC2)n1/N=C/c1cccc(Cl)c1Cl`, for which the result in assay [1], in assay [3], in assay [4] and in assay [5] was inactive. In addition, the potentiation in assay [2] was 41% (active).

With `N#CC(c1ccccc1)c1ccc2c(C(F)(F)F)cc(C(F)(F)F)nc2n1` (stereo not given), the outcome in assay [1], in assay [3], in assay [4] and in assay [5] was inactive. Moreover, the potentiation in assay [2] is 129% (active).

For the molecule `Cc1ccc(OCCn2c(=S)[nH]c3ccccc32)c(C(C)C)c1`, the outcome in assay [1], in assay [3], in assay [4] and in assay [5] was inactive. The potentiation in assay [2] was 119% (active).

For `COc1ccc(OCC(=O)NC(=S)NNC(=O)COc2ccc(Br)cc2Cl)cc1`, the result in assay [1], in assay [3], in assay [4] and in assay [5] was inactive. The potentiation in assay [2] is 18.5% (active).

As to `C=CCn1c(O)c(N=NC(=S)Nc2ccc(OC)cc2)c2ccccc21`, the result in assay [1], in assay [3], in assay [4] and in assay [5] was inactive. Also, in assay [2], the potentiation is 33.5% (active).

Consider `Cc1nn(Cc2ccc(Cl)cc2)c(C)c1NC(=O)c1cc(-c2ccco2)on1`, for which the outcome in assay [1], in assay [2], in assay [3], in assay [4] and in assay [5] was inactive.

Regarding `CN(C)CCCN(C(=O)CCOc1ccccc1)c1nc2c(F)cccc2s1`, the outcome in assay [1], in assay [2], in assay [3], in assay [4] and in assay [5] was inactive.

Regarding `COc1cccc(/C=N/n2c(SC)nnc2-c2ccccc2)c1O`, the result in assay [1], in assay [2], in assay [3], in assay [4] and in assay [5] was inactive.

Regarding `COC(=O)c1sccc1NC(=O)CSc1ccccc1NS(=O)(=O)c1cc(Cl)ccc1Cl`, the outcome in assay [1], in assay [2], in assay [3], in assay [4] and in assay [5] was inactive.

For `CC(=C/c1ccccc1)/C=N/n1c(-c2ccco2)n[nH]c1=S`, the result in assay [1], in assay [2], in assay [3], in assay [4] and in assay [5] was inactive.

Consider `Cc1cc(C)cc(OCC(=O)NNC(=O)c2cc3ccccc3o2)c1`, for which the outcome in assay [1], in assay [2], in assay [3], in assay [4] and in assay [5] was inactive.

Consider `NC(=O)CN1C(=O)NC2(CCOc3ccccc32)C1=O` (stereo not given), for which the outcome in assay [1], in assay [2], in assay [3], in assay [4] and in assay [5] was inactive.

Regarding `O=C(NC(=S)Nc1cc(C(F)(F)F)ccc1N1CCOCC1)c1sc2ccccc2c1Cl`, the result in assay [1], in assay [2], in assay [3], in assay [4] and in assay [5] was inactive.

In the case of `CN(C)c1cccc(C(=O)N2CCCC(C(=O)c3cc(F)ccc3F)C2)c1` (stereo not given), the result in assay [1], in assay [2], in assay [3], in assay [4] and in assay [5] was inactive.

`COc1ccc(C(=O)N=C2CCC(C#N)=C3c4cc(OC)c(OC)cc4CCN23)cc1`: the result in assay [1], in assay [3], in assay [4] and in assay [5] was inactive. Moreover, the potentiation in assay [2] is 34.5% (active).

In the case of `C=CCNC(=S)Nc1sc2c(c1C(=O)OCC)CCN(C(=O)OCC)C2`, the outcome in assay [1], in assay [2], in assay [3], in assay [4] and in assay [5] was inactive.

Regarding `Cc1cccc(NC(=O)C2CCCN2S(=O)(=O)c2ccc(Cl)cc2)n1` (stereo not given), the result in assay [1], in assay [2], in assay [3], in assay [4] and in assay [5] was inactive.

With `CCOC(=O)C(Sc1nnc(-c2ccncc2)o1)C(C)=O` (stereo not given), the outcome in assay [1], in assay [2], in assay [3], in assay [4] and in assay [5] was inactive.

As for `FC(F)(F)c1cccc(CN2CCC(c3cc(-c4cccs4)n[nH]3)CC2)c1`, the result in assay [1], in assay [2], in assay [3], in assay [4] and in assay [5] was inactive.

On to `CC1=NOC(=O)/C1=C\c1ccc(-c2ccc(Br)cc2)o1`, for which the result in assay [1], in assay [2], in assay [3], in assay [4] and in assay [5] was inactive.

Take `COC(=O)c1sc(NC(=S)NC(=O)c2cccc(C)c2)nc1C`: the outcome in assay [1], in assay [2], in assay [3], in assay [4] and in assay [5] was inactive.

`COc1ccc(OCCCC(=O)NNC(=O)CCN2CCN(c3ccccc3)CC2)cc1`: the outcome in assay [1], in assay [4] and in assay [5] was inactive. Moreover, the potentiation in assay [2] is 19% (active); in assay [3], 142% (active).

As to `Cn1cnc([N+](=O)[O-])c1S(=O)(=O)c1cccc(Cl)c1`, the outcome in assay [1], in assay [2], in assay [3], in assay [4] and in assay [5] was inactive.

Turning to `CSCC(C)N1CCC(n2nccc2NC(=O)CCOc2ccccc2)CC1` (stereo not given), the result in assay [1], in assay [2], in assay [3], in assay [4] and in assay [5] was inactive.

The values are drawn from PubChem BioAssay.
